The record followed here is ChEMBL document CHEMBL1944539, “Design, synthesis, and biological evaluation of potent quinoline and pyrroloquinoline ammosamide analogues as inhibitors of quinone reductase 2” (J Med Chem, 2012).

The source made the active and inactive calls. No cut-off for these calls is given here.

Series [1] deals with SN12C. The experiment in a line: Cytotoxicity against human SN12C cells assessed as cell growth at 10 uM. The format is cell-based. The essentials:
(§1)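 Cells exposed to compound at a single concentration; read-out is growth percent relative to untreated control cultures.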

The test system of series [2] is HCT-116. The experiment in a line: Cytotoxicity against human HCT116 cells assessed as cell growth at 10 uM. The format is cell-based. To be noted: hct-116, 10 µM. The essentials: as §1
In series [3] the target is T1, Ribosyldihydronicotinamide dehydrogenase [quinone] (Homo sapiens, UniProt P16083).
T1 sequence (P16083 whole entry): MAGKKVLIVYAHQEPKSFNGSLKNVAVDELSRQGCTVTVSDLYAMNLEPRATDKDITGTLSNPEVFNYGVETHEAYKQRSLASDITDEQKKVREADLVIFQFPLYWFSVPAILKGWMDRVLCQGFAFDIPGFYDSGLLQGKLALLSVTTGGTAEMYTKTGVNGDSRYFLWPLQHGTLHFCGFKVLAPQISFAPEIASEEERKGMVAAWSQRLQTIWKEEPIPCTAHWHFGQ
Nature of the series: (§2) Inhibition of human quinone reductase 2 using NMeH as substrate by MTT assay. The essentials:
(§3)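 Human QR2 (12 nM) with 25 μM NMeH and 200 μM MTT in 100 mM NaCl, 50 mM Tris pH 7.5, 0.1% Triton X-100, 23 °C; reactions started by enzyme. Formazan formation read at 612 nm; initial rates from ε 11,300 M-1cm-1. Inhibitor at varying concentrations, triplicate; IC50 from % inhibition versus zero-inhibitor control.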
(Tetrazolium assays rely on reduction of a dye to a coloured formazan, in cell work by metabolically active cells.)

The subject of series [4] is OVCAR-3. Nature of the series: Cytotoxicity against human OVCAR3 cells assessed as cell growth at 10 uM. Format: cell-based. To be noted: ovcar-3, 10 µM. The method in brief:
as §1

Series [5] deals with UACC-62. The experiment in a line: Cytotoxicity against human UACC62 cells assessed as cell growth at 10 uM. To be noted: uacc-62, 10 µM. The format is cell-based. The essentials:
as §1

Series [6] relates to HOP-62. Nature of the series: Cytotoxicity against human HOP62 cells assessed as cell growth at 10 uM. Format: cell-based. To be noted: hop-62, 10 µM. The method in brief: as §1
Series [7] has as its target T2, Ribosyldihydronicotinamide dehydrogenase [quinone] (Homo sapiens) (UniProt P16083).
T2 sequence (whole entry): T1 sequence (P16083 whole entry)
The experiment in a line: Inhibition of human quinone reductase 2 using NMeH as substrate by MTT assay relative to control.

Series [8] relates to MCF7. Nature of the series: Cytotoxicity against human MCF7 cells assessed as cell growth at 10 uM. The format is cell-based. To be noted: mcf7, 10 µM. The essentials: as §1
Series [9] deals with DU-145. The experiment in a line: Cytotoxicity against human DU145 cells assessed as cell growth at 10 uM. The format is cell-based. To be noted: du-145, 10 µM. The method in brief: as §1
Series [10] relates to SF-539. The experiment in a line: Cytotoxicity against human SF539 cells assessed as cell growth at 10 uM. The format is cell-based. To be noted: sf-539, 10 µM. The essentials:
as §1

Series [11] concerns the target T2, Ribosyldihydronicotinamide dehydrogenase [quinone] (Homo sapiens). The series is described as §2. The method in brief: as §3
The target is the same in series [12]. Nature of the series: Ratio of IC50 for ammosamide B to compound IC50 for human quinone reductase 2 using NMeH as substrate by MTT assay.

What is called IC50 is the midpoint of a concentration-inhibition curve. A high value points to weaker potency in that assay. Consider `COC(=O)c1cc(C(=O)OC)c2c(Cl)cc(N(C)C)cc2n1`, for which the Activity in [1] came out at 113.39%; in series [2] it was 104.18%; in series [4] it was 115.27%; in [5], 109.82%; in series [6], 114.23%; in series [8], 78.61%. In addition, the Activity in [9] turned out to be 138.91%; in series [10] it was 100.61%. Besides, the half-maximal inhibitory concentration (IC50) in [3] is 4 µM. The Imax in [7] came out at 92.2%.

`CN1C(=O)c2cc(C(N)=O)nc3c(Cl)cc(Cl)c1c23`: the Activity in series [1] was 101.49%; in [2], 107%; in [4] it was 108.21%; in [5], 90.84%; in series [6] it was 105.32%; in series [8] it was 96.11%. In addition, the results for the Activity in series [9] and in [10] were 97.82% and 104.34%, respectively. In addition, in series [3], half-maximal inhibition (IC50) required 5.8 µM. Also, the Imax in series [7] is 46.3%.

As for `CN1C(=O)c2cc(C(N)=O)nc3c(N)c(Cl)c(N)c1c23` [AMMOSAMIDE B], the Activity in series [1] was 98.89%; in [2], 101.05%; in [4], 115.24%; in [5], 100.09%; in series [6], 96.95%; in [8], 98.04%. Also, the Activity is on record as 114.59% in series [9] and 88.22% in series [10]. It took 0.061 µM to reach half-maximal inhibition in series [3] (IC50). This compound also displayed an Imax in series [7] of 90.3%.

The compound `COC(=O)c1cc(C(N)=O)nc2cc(N)c(I)cc12` returned a concentration for half-maximal inhibition (IC50) in series [3] of 1.5 µM. The compound also returned an Imax in series [7] of 83.9%.

For the compound `COC(=O)c1cc(C(N)=O)nc2cc(N(C)C)cc(Cl)c12`, in series [3], 1.6 µM corresponded to half-maximal inhibition (IC50). Further, the Imax in series [7] came out at 80.5%.

In [3], `COC(=O)c1cc(C(=O)OC)c2c(Cl)c(N)c(N)cc2n1` gave a half-inhibitory concentration (IC50) of 0.24 µM. The same compound came in with an Imax in series [7] of 85.7%.

On to `CN(C)C(=O)c1cc2c3c(c(Cl)cc(Cl)c3n1)N(C)C2=O`, for which the Activity is given as 106.07% in [1]; 102.47% in series [2]; 126.09% in series [4]; 110.63% in series [5]; 118.26% in series [6]; 122.71% in series [8]. The Activity in series [9] came to 127.34%; in series [10], 101.43%. In series [3], inhibition was half-maximal at 25.2 µM (IC50). Also, the Imax in series [7] turned out to be 31.5%.

With `NC(=O)c1cc(C(N)=O)c2cc(I)c(N)cc2n1`, inhibition in [3] was half-maximal at 1.5 µM (IC50). In [7], this compound showed an Imax of 64%.

For `COC(=O)c1cc(C(=O)OC)c2c(Cl)cc(N)c(Cl)c2n1`, the Activity came to 99.49% in [1]; 100.36% in [2]; 109.55% in [4]; 97.93% in series [5]; 104.53% in series [6]; 100.27% in series [8]. Moreover, the Activity in series [9] is listed as 108.85%; in series [10] it was 99.06%. Further, the IC50 in series [3] was 5.6 µM. In series [7], this compound came in with an Imax of 91.1%.

`COC(=O)c1cc(C(=O)OC)c2c(Cl)cc(N)cc2n1`: the Activity in [1] worked out at 102.78%; in [2], 108.2%; in [4], 106.32%; in series [5], 101.7%; in series [6], 108.99%; in series [8], 105.75%. Also, the figures for the Activity in series [9] and in series [10] were 108.11% and 117.31%, respectively. Besides, the IC50 in [3] was 3.3 µM. For the same compound, the Imax in series [7] is 87.9%.

Consider `COC(=O)c1cc2c3c(n1)C(=O)C(=O)C(Cl)=C3N(C)C2=O`, for which the Activity in series [1] was 102.66%; in series [2], 104.56%; in series [4] it was 123.43%; in series [5] it was 96.96%; in series [6], 110.6%; in series [8] it was 94.99%. Further, the Activity stood at 112.19% in [9] and 106.99% in series [10].

In turn, `COC(=O)c1cc(C(N)=O)nc2cc(N)c(N)c(Cl)c12` came in with a half-inhibitory concentration (IC50) in series [3] of 0.15 µM. The compound also showed an Imax in [7] of 89.7%.

On to `COC(=O)C1CC(O)(C(=O)OC)c2c(N)c(Cl)cc(Cl)c2N1` (centres undefined), for which the inhibition entry in series [11] was “inactive”.

In series [3], `CNc1c(Cl)c(N)c2c3c(cc(C(N)=O)nc13)C(=O)N2C` had a 50% inhibitory concentration (IC50) of 0.0041 µM. Besides, the Ratio IC50 in series [12] was above 10. The Imax in [7] was 102%.

In the case of `COC(=O)C1CC2(O)C(=O)Nc3c(Cl)cc(Cl)c(c32)N1` (centres undefined), the inhibition result in series [11] is “inactive”.

On to `COC(=O)c1cc(C(=O)OC)c2c(Cl)cc(NC(C)=O)cc2n1`, for which the Activity in series [1] was 109.64%; in series [2] it was 103.44%; in [4], 124.69%; in [5], 112.51%; in series [6] it was 112.21%; in series [8], 100.11%. Besides, the Activity in series [9] is 112.18%; in series [10] it was 109.23%. In [3], this compound returned an IC50 above 100 µM.

In [3], `COC(=O)c1cc(C(=O)OC)c2c(N)c(Cl)cc(Cl)c2n1` displayed a half-maximal inhibitory concentration (IC50) of 22.1 µM. The same compound displayed an Imax in series [7] of 36.6%.

Consider `CN1C(=O)c2cc(C(=O)NCc3ccccc3)nc3c(Cl)cc(Cl)c1c23`, for which the Activity came to 107.48% in series [1]; 103.06% in [2]; 103.52% in [4]; 101.93% in series [5]; 113.2% in series [6]; 95.79% in series [8]. The Activity in series [9] was 104.81%; in series [10] it was 97.49%. Moreover, it took 7.8 µM to reach half-maximal inhibition in [3] (IC50). In series [7], this compound showed an Imax of 44.8%.

Regarding `COC(=O)c1cc(C(N)=O)nc2cc(N)cc(Cl)c12`, the Activity was 102.63% in [1]; 98.84% in series [2]; 110.07% in series [4]; 102.96% in [5]; 109.87% in series [6]; 97.23% in [8]. The Activity in [9] worked out at 105.75%; in series [10], 104.82%. The compound also yielded an IC50 in series [3] of 1.1 µM. For the same compound, the Imax in series [7] was 75.5%.

Consider `COC(=O)c1cc(C(N)=O)nc2cc(NC(C)=O)cc(Cl)c12`, for which the Activity is on record as 109% in series [1]; 104.18% in series [2]; 120.2% in series [4]; 108.54% in series [5]; 103.41% in series [6]; 89.58% in series [8]. Moreover, the Activity is on record as 124.6% in series [9] and 107.48% in series [10]. In series [3], the IC50 came out at 9 µM. In [7], this compound had an Imax of 96%.
